ChEMBL document CHEMBL3272156, “(Vinylaryloxy)acetic acids. A new class of diuretic agents. 4. Various ((2-substituted and 2,2-disubstituted vinyl)aryloxy)acetic acids” (1976)

How the values were obtained:
Canis familiaris [1] = assay: Diuretic activity in mongrel dog […] assessed as urine Na+ level per 6 hrs at 1 mg/kg, po as gelatin capsules (reference value: 2 equiv/6 hrs); type: functional, Canis lupus familiaris
How it was run: (§1)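 Trained female mongrel dogs (8–10 kg) given 100 ml water the day before and fasted overnight. On test day they received 250 ml water orally, then 500 ml 1 h later. One hour after that, bladders were catheter-emptied and compound or placebo was given orally in gelatin capsules. Dogs were kept in metabolism cages, and spontaneous urine was pooled with catheter urine at 6 h. Volume and Na+, K+ and Cl− were measured; results are averages per dog group.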

Canis familiaris [2] = assay: Diuretic activity in mongrel dog […] assessed as urine K+ level per 6 hrs at 1 mg/kg, po as gelatin capsules (reference value: 1 equiv/6 hrs); type: functional, Canis lupus familiaris; how it was run: as §1
Canis familiaris [3] = assay: Diuretic activity in mongrel dog […] assessed as urine Cl- level per 6 hrs at 1 mg/kg, po as gelatin capsules (reference value: 2 equiv/6 hrs); type: functional, Canis lupus familiaris; how it was run: as §1
Canis familiaris [4] = assay: Diuretic activity in mongrel dog […] assessed as urine Na+ level per 6 hrs at 0.3 mg/kg, po as gelatin capsules (reference value: 2 equiv/6 hrs); type: functional, Canis lupus familiaris; how it was run: as §1
Canis familiaris [5] = assay: Diuretic activity in mongrel dog […] assessed as urine K+ level per 6 hrs at 0.3 mg/kg, po as gelatin capsules (reference value: 1 equiv/6 hrs); type: functional, Canis lupus familiaris; how it was run: as §1
Canis familiaris [6] = assay: Diuretic activity in mongrel dog assessed as urine Cl- level per 6 hrs at 0.3 mg/kg, po as gelatin capsules (reference value: 2 equiv/6 hrs)
Canis familiaris [7] = assay: Diuretic activity in mongrel dog anesthetized with sodium pentobarbital assessed as urine Na+ level at 10 mg/kg, iv measured after 15 to 45 mins post dose (reference value: 3 to 44 uequiv/min); type: functional, Canis lupus familiaris
How it was run: (§2)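 Dogs given compound iv as the Na salt in water; clearance procedure per ref 1. Baseline is the mean of two 15-min clearance periods before dosing. Response is the mean of two consecutive 15-min periods of maximal Na+ excretion, usually 15–45 min after dosing. Values are from single representative experiments in a series of three or four dogs.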

Canis familiaris [8] = assay: Diuretic activity in mongrel dog anesthetized with sodium pentobarbital assessed as urine K+ level at 10 mg/kg, iv measured after 15 to 45 mins post dose (reference value: 10 to 44 uequiv/min); type: functional, Canis lupus familiaris; how it was run: as §2
Canis familiaris [9] = assay: Diuretic activity in mongrel dog anesthetized with sodium pentobarbital assessed as urine Cl- level at 10 mg/kg, iv measured after 15 to 45 mins post dose (reference value: 0 to 30 uequiv/min); type: functional, Canis lupus familiaris; how it was run: as §2
Canis familiaris [10] = assay: Diuretic activity in mongrel dog anesthetized with sodium pentobarbital assessed as urine volume at 10 mg/kg, iv measured after 15 to 45 mins post dose (reference value: 1 to 5 ml/min); type: functional, Canis lupus familiaris; how it was run: as §2
Canis familiaris [11] = assay: Diuretic activity in mongrel dog anesthetized with sodium pentobarbital assessed as urine Na+ level at 5 mg/kg, iv measured after 15 to 45 mins post dose (reference value: 3 to 44 uequiv/min); type: functional, Canis lupus familiaris; how it was run: as §2
Canis familiaris [12] = assay: Diuretic activity in mongrel dog anesthetized with sodium pentobarbital assessed as urine K+ level at 5 mg/kg, iv measured after 15 to 45 mins post dose (reference value: 10 to 44 uequiv/min); type: functional, Canis lupus familiaris; how it was run: as §2
Canis familiaris [13] = assay: Diuretic activity in mongrel dog anesthetized with sodium pentobarbital assessed as urine Cl- level at 5 mg/kg, iv measured after 15 to 45 mins post dose (reference value: 0 to 30 uequiv/min); type: functional, Canis lupus familiaris; how it was run: as §2
Canis familiaris [14] = assay: Diuretic activity in mongrel dog anesthetized with sodium pentobarbital assessed as urine volume at 5 mg/kg, iv measured after 15 to 45 mins post dose (reference value: 1 to 5 ml/min); type: functional, Canis lupus familiaris; how it was run: as §2
Canis familiaris [15] = assay: Diuretic activity in mongrel dog anesthetized with sodium pentobarbital assessed as urine Na+ level at 1 mg/kg, iv measured after 15 to 45 mins post dose (reference value: 3 to 44 uequiv/min); type: functional, Canis lupus familiaris; how it was run: as §2
Canis familiaris [16] = assay: Diuretic activity in mongrel dog anesthetized with sodium pentobarbital assessed as urine K+ level at 1 mg/kg, iv measured after 15 to 45 mins post dose (reference value: 10 to 44 uequiv/min); type: functional, Canis lupus familiaris; how it was run: as §2
Canis familiaris [17] = assay: Diuretic activity in mongrel dog anesthetized with sodium pentobarbital assessed as urine Cl- level at 1 mg/kg, iv measured after 15 to 45 mins post dose (reference value: 0 to 30 uequiv/min); type: functional, Canis lupus familiaris; how it was run: as §2
Canis familiaris [18] = assay: Diuretic activity in mongrel dog anesthetized with sodium pentobarbital assessed as urine volume at 1 mg/kg, iv measured after 15 to 45 mins post dose (reference value: 1 to 5 ml/min); type: functional, Canis lupus familiaris; how it was run: as §2
Canis familiaris [19] = assay: Diuretic activity in mongrel dog anesthetized with sodium pentobarbital assessed as urine Na+ level at 25 mg/kg, iv measured after 15 to 45 mins post dose (reference value: 3 to 44 uequiv/min); type: functional, Canis lupus familiaris; how it was run: as §2
Canis familiaris [20] = assay: Diuretic activity in mongrel dog anesthetized with sodium pentobarbital assessed as urine K+ level at 25 mg/kg, iv measured after 15 to 45 mins post dose (reference value: 10 to 44 uequiv/min); type: functional, Canis lupus familiaris; how it was run: as §2
Canis familiaris [21] = assay: Diuretic activity in mongrel dog anesthetized with sodium pentobarbital assessed as urine Cl- level at 25 mg/kg, iv measured after 15 to 45 mins post dose (reference value: 0 to 30 uequiv/min); type: functional, Canis lupus familiaris; how it was run: as §2
Canis familiaris [22] = assay: Diuretic activity in mongrel dog anesthetized with sodium pentobarbital assessed as urine volume at 25 mg/kg, iv measured after 15 to 45 mins post dose (reference value: 1 to 5 ml/min); type: functional, Canis lupus familiaris; how it was run: as §2
Canis familiaris [23] = assay: Diuretic activity in mongrel dog […] assessed as urine Na+ level per 6 hrs at 10 mg/kg, po as gelatin capsules (reference value: 2 equiv/6 hrs); type: functional, Canis lupus familiaris; how it was run: as §1
Canis familiaris [24] = assay: Diuretic activity in mongrel dog […] assessed as urine K+ level per 6 hrs at 10 mg/kg, po as gelatin capsules (reference value: 1 equiv/6 hrs); type: functional, Canis lupus familiaris; how it was run: as §1
Canis familiaris [25] = assay: Diuretic activity in mongrel dog […] assessed as urine Cl- level per 6 hrs at 10 mg/kg, po as gelatin capsules (reference value: 2 equiv/6 hrs); type: functional, Canis lupus familiaris; how it was run: as §1
Canis familiaris [26] = assay: Diuretic activity in mongrel dog […] assessed as urine Na+ level per 6 hrs at 5 mg/kg, po as gelatin capsules (reference value: 2 equiv/6 hrs); type: functional, Canis lupus familiaris; how it was run: as §1
Canis familiaris [27] = assay: Diuretic activity in mongrel dog […] assessed as urine K+ level per 6 hrs at 5 mg/kg, po as gelatin capsules (reference value: 1 equiv/6 hrs); type: functional, Canis lupus familiaris; how it was run: as §1
Canis familiaris [28] = assay: Diuretic activity in mongrel dog […] assessed as urine Cl- level per 6 hrs at 5 mg/kg, po as gelatin capsules (reference value: 2 equiv/6 hrs); type: functional, Canis lupus familiaris; how it was run: as §1

| Compound | Activity (Canis familiaris [7]) [uEq/min] | Activity (Canis familiaris [8]) [uEq/min] | Activity (Canis familiaris [9]) [uEq/min] | Activity (Canis familiaris [10]) [mL/min] | other results |
| --- | --- | --- | --- | --- | --- |
| C=C(CC)C(=O)c1ccc(OCC(=O)O)c(Cl)c1Cl [ETHACRYNIC ACID] |  |  |  |  | Activity (Canis familiaris [1]): 21 equiv; Activity (Canis familiaris [2]): 5 equiv; Activity (Canis familiaris [3]): 26 equiv; Activity (Canis familiaris [4]): 8 equiv; Activity (Canis familiaris [5]): 2 equiv; Activity (Canis familiaris [6]): 10 equiv |
| CC(=C(C#N)C#N)c1ccc(OCC(=O)O)c(Cl)c1Cl | 123 | 38 | 125 | 2 |  |
| N#C/C(=C\c1ccc(OCC(=O)O)c(Cl)c1Cl)C(=O)O | 38 | 32 | 29 | 1 |  |
| N#CC(C#N)=Cc1ccc(OCC(=O)O)cc1Cl | 14 | 34 | 14 | 2 |  |
| CCOC(=O)C(=Cc1ccc(OCC(=O)O)c(Cl)c1Cl)C(=O)OCC |  |  |  |  | Activity (Canis familiaris [11]): 313 uEq/min; Activity (Canis familiaris [12]): 113 uEq/min; Activity (Canis familiaris [13]): 261 uEq/min; Activity (Canis familiaris [14]): 4 mL/min; Activity (Canis familiaris [15]): 200 uEq/min; Activity (Canis familiaris [16]): 54 uEq/min; Activity (Canis familiaris [17]): 198 uEq/min; Activity (Canis familiaris [18]): 2 mL/min |
| CCOC(=O)C(=Cc1ccc(OCC(=O)O)cc1)C(=O)OCC |  |  |  |  | Activity (Canis familiaris [19]): 44 uEq/min; Activity (Canis familiaris [20]): 45 uEq/min; Activity (Canis familiaris [21]): 20 uEq/min; Activity (Canis familiaris [22]): 1 mL/min |
| N#C/C(=C\c1ccc(OCC(=O)O)c(Cl)c1Cl)C(N)=O | 180 | 35 | 88 | 4 |  |
| N#C/C(=C\c1ccc(OCC(=O)O)c(Cl)c1Cl)S(N)(=O)=O |  |  |  |  | Activity (Canis familiaris [23]): 6 equiv; Activity (Canis familiaris [24]): 4 equiv; Activity (Canis familiaris [25]): 6 equiv |
| CS(=O)(=O)C(=Cc1ccc(OCC(=O)O)c(Cl)c1Cl)S(C)(=O)=O |  |  |  |  | Activity (Canis familiaris [19]): 31 uEq/min; Activity (Canis familiaris [20]): 48 uEq/min; Activity (Canis familiaris [21]): 34 uEq/min; Activity (Canis familiaris [22]): 3 mL/min |
| N#CC(C#N)=Cc1ccc(OCC(=O)O)cc1 | 64 | 10 | 45 | 2 |  |
| O=C(O)COc1ccc(/C=C2\C(=O)C3CCN2CC3)c(Cl)c1Cl | 172 | 70 | 115 | 4 |  |
| O=C(O)COc1ccc(/C=C(/C(=O)Oc2ccccc2)S(=O)(=O)Oc2ccccc2)c(Cl)c1Cl |  |  |  |  | Activity (Canis familiaris [23]): 6 equiv; Activity (Canis familiaris [24]): 2 equiv; Activity (Canis familiaris [25]): 6 equiv |
| N#CC(C#N)=Cc1ccc(OCC(=O)O)c(Cl)c1Cl | 736 | 100 | 665 | 5 |  |
| C=Cc1ccc(OCC(=O)O)c(Cl)c1Cl | 34 | 29 | 2 | 1 |  |
| CC(=O)/C(=C/c1ccc(OCC(=O)O)c(Cl)c1Cl)S(=O)(=O)c1ccccc1 | 183 | 58 | 166 | 3 |  |
| N#C/C=C/c1ccc(OCC(=O)O)c(Cl)c1Cl | 448 | 59 | 484 | 6 | Activity (Canis familiaris [26]): 12 equiv; Activity (Canis familiaris [27]): 4 equiv; Activity (Canis familiaris [28]): 17 equiv |
| CCOC(=O)/C(C#N)=C/c1ccc(OCC(=O)O)cc1 | 25 | 29 | 25 | 2 | Activity (Canis familiaris [19]): 79 uEq/min; Activity (Canis familiaris [20]): 43 uEq/min; Activity (Canis familiaris [21]): 16 uEq/min; Activity (Canis familiaris [22]): 1 mL/min |
| NC(=O)C(=Cc1ccc(OCC(=O)O)c(Cl)c1Cl)C(N)=O | 195 | 86 | 145 | 3 |  |
